ChEMBL document CHEMBL1208790, “Exploration of a new series of CCR5 antagonists: multi-dimensional optimization of a sub-series containing N-substituted pyrazoles” (Bioorg Med Chem Lett, 2010)

Assay: Lipophilicity, log D of the compound at pH 7 by shake flask method
Assay type: physicochemical
Details: buffer
How it was run: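 High-throughput shake-flask log D determination at pH 7.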

logD | Compound
1.37 | Cc1ncnc(C)c1C(=O)N1C[C@H]2CN(CC[C@H](NC(=O)C3CCCC3)c3ccccc3)C[C@H]2C1
1.89 | Cc1cc(C#N)nc(C)c1C(=O)N1C[C@H]2CN(CC[C@H](NC(=O)C3CCCC3)c3ccccc3)C[C@H]2C1
1.9 | Cc1ccnc(C)c1C(=O)N1C[C@H]2CN(CC[C@H](NC(=O)C3CCCC3)c3ccccc3)C[C@H]2C1
2.92 | Cc1nn(-c2ccccc2)c(C)c1C(=O)N1C[C@H]2CN(CC[C@H](NC(=O)C3CCCC3)c3ccccc3)C[C@H]2C1
